Bioassay records: PubChem, several laboratories
EBV gp42 inh – inhibitors of Epstein-Barr virus glycoprotein 42. Fluorescence polarization binding assay, mP read-out. inhibition, % (tested at 21.74 µM). 220,000 compounds, 0.42% hits. AID 1085; in the data active means inhibition above about 50%
GLD-1 TGE inh – GLD-1-TGE RNA interaction inhibition (C. elegans); Q17339; purified GLD-1 + fluorescein TGE RNA, fluorescence polarization; inhibition, % at 5.96 µM; 320,000 compounds, 0.44% hits; AID 2280;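 active means percent inhibition above a per-plate cutoff, the plate mean of test compounds plus 3 SD, cut at about 30% in these data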;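 further: 0% = DMSO wells with GLD-1 and probe and 100% = wells lacking GLD-1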
IMP-1 inh – blocks Pseudomonas aeruginosa IMP-1 metallo-beta-lactamase | inhibition, % at 5.6 µM | AID 1556 | 290,000 compounds, 0.45% hits | purified IMP-1, nitrocefin hydrolysis, epi-absorbance fluorescence;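 active means inhibition above the mean plus 3 SD of all compounds in the same screening run, cut at about 4.5% in these data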;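 further: 0% = IMP-1 with DMSO and 100% = DMSO wells lacking enzyme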
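Assay system: purified IMP-1; Quantity: IMP-1 0.2 nM before substrate addition; Medium: HEPES buffer pH 7.1 with ZnSO4 and Brij 35; Incubation: 15 min enzyme–compound preincubation, then 25 min nitrocefin reaction, 25 °C; Signal: fluorescence quenching readout, ex 480/em 530 nm; Controls: DMSO with and without IMP-1; Repeats: singlicate testing.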
BCLXL inh – inhibitors of human Bcl-xL; Q07817; GST-Bcl-xL / FITC-Bim BH3 peptide fluorescence polarization; inhibition, % at 10.9 µM; 320,000 compounds, 0.7% hits; AID 2129;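 active means inhibition above the mean of all tested compounds plus 3 SD, cutoff set per campaign, cut at about 30% in these data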;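 further: 0% = DMSO wells and 100% = unlabeled Bim-BH3 peptide competitor; inhibitors lower millipolarization by displacing the labeled peptide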
VIM-2 inhibitor – blocks Pseudomonas aeruginosa VIM-2 metallo-beta-lactamase | AID 1527 | inhibition, % at 5.6 µM | purified VIM-2, nitrocefin hydrolysis, epi-absorbance fluorescence | 290,000 compounds, 0.89% hits;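 active means inhibition above the mean of all tested compounds plus 3 SD, cutoff set per screening run, cut at about 7.5% in these data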;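 further: red hydrolysis product quenches plate fluorescence so inhibitors raise well fluorescence; 0% = enzyme with DMSO and 100% = DMSO without enzyme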
MEX-5 binding – C. elegans MEX-5 TCR-2 RNA binding activity; Q9XUB2; MEX-5/FITC-TCR2 RNA binding, fluorescence polarization; stronger effect = lower value; activity score (negative = inhibition of binding), % at 10 µM; 300,000 compounds, 0.38% hits; AID 1832;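 active means inhibition past about -25% in most replicates, and total fluorescence under double the plate's negative control median, limit read from the data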;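 further: 0% = DMSO and -100% = 5 µM competing unlabeled TCR2 RNA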
Target sequence (Q9XUB2 whole entry, looked up): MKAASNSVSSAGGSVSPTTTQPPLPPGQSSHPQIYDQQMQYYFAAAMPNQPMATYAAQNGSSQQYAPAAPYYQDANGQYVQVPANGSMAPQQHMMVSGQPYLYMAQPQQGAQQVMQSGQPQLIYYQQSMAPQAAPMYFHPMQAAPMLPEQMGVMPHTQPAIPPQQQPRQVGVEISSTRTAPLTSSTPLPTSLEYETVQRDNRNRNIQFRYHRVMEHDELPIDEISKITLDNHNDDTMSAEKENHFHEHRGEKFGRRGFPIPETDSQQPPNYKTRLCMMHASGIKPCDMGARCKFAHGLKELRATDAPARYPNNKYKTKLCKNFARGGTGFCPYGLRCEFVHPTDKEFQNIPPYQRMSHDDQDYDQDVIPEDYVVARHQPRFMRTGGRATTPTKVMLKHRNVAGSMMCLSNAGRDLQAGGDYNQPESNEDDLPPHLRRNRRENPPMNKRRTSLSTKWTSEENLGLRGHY
The depositor's hits bear a star. The list is not random: actives were taken first. Their share in the collection is about 2.2%.

`CC(C)(C)NC(=O)NC(=O)CN1CCc2ccccc21` gave EBV gp42 inh -7, GLD-1 TGE inh 1, IMP-1 inh 1, BCLXL inh 2, VIM-2 inhibitor 1 and MEX-5 binding -3.
For CCOc1ccc(C(=O)CSc2nnc3ccccn23)cc1 the results were EBV gp42 inh -2, GLD-1 TGE inh 7, IMP-1 inh -2, BCLXL inh -2, VIM-2 inhibitor -1 and MEX-5 binding 1.
`C[C@@H]1O[C@@H](Oc2c(-c3cc(O)c(O)c(O)c3)oc3cc(O)cc(O)c3c2=O)[C@H](O)[C@H](O)[C@H]1O` gave EBV gp42 inh -4, GLD-1 TGE inh 1, IMP-1 inh -2, BCLXL inh 18, VIM-2 inhibitor -1 and MEX-5 binding -58*.
Screening CCCCCCC(=O)Nc1nc(C)c(-c2csc(Nc3cc(OC)ccc3OC)n2)s1 returned EBV gp42 inh -12, GLD-1 TGE inh 1, IMP-1 inh 10*, BCLXL inh -5, VIM-2 inhibitor -2 and MEX-5 binding 6.
COC(=O)CCC(=O)OC1(C)C(=O)C2=CN(C(CO)CO)C(c3ccc(OC)cc3)=CC2=C(Br)C1=O (stereo not drawn) was read as EBV gp42 inh 18, GLD-1 TGE inh 13, BCLXL inh 38* and MEX-5 binding -8.
Screening CC1(C)CCCN(C(=O)c2coc(=O)c(Br)c2)C1 returned EBV gp42 inh 52*, IMP-1 inh -1, VIM-2 inhibitor -1 and MEX-5 binding -28*.
Screening CSC[C@H](NC(=O)COc1cc2c(c3oc(=O)cc(C)c13)CCC(C)(C)O2)C(=O)O returned GLD-1 TGE inh -12, IMP-1 inh -3, BCLXL inh 8, VIM-2 inhibitor 1 and MEX-5 binding 0.
For Cc1cc(O)c(C=Nc2ccc(N3CCOCC3)cc2)c(C)c1Cl the results were GLD-1 TGE inh 7, IMP-1 inh -14, BCLXL inh 4, VIM-2 inhibitor 2 and MEX-5 binding -7.
COc1ccc(-c2ccc3c(c2)S(=O)(=O)c2cccc(C(=O)NCc4cc(C)oc4C(F)(F)F)c2C3=O)cc1OC was read as GLD-1 TGE inh -9.
For COc1ccc2c(c1OC)C(=O)N1C(C(=O)O)Cc3c([nH]c4ccccc34)C21 (stereo not drawn) the results were EBV gp42 inh 5, GLD-1 TGE inh 21, IMP-1 inh -2, BCLXL inh 48*, VIM-2 inhibitor -3 and MEX-5 binding -10.
For COC(=O)c1ccc(NC(=S)Nc2ccccc2)cc1 the results were EBV gp42 inh 8, GLD-1 TGE inh 6, IMP-1 inh -1, BCLXL inh 7, VIM-2 inhibitor -3 and MEX-5 binding 1.
Screening COC(=O)C(N)Cc1ccc(O)cc1 (stereo not drawn) returned EBV gp42 inh -30, GLD-1 TGE inh -1, IMP-1 inh -2, BCLXL inh -1, VIM-2 inhibitor 1 and MEX-5 binding -1.
`COc1cccc(N2C(=O)[C@H]3C(C(=O)c4cnccn4)=NN[C@H]3C2=O)c1` gave EBV gp42 inh -10, GLD-1 TGE inh 3, IMP-1 inh -2, BCLXL inh 37*, VIM-2 inhibitor -2 and MEX-5 binding -6.
Screening O=C(NC(Cc1ccccc1)C(=O)Oc1ccc2c(C(F)(F)F)cc(=O)oc2c1)OCc1ccccc1 (stereo not drawn) returned EBV gp42 inh 7, GLD-1 TGE inh 65*, IMP-1 inh 0, BCLXL inh 42*, VIM-2 inhibitor 1 and MEX-5 binding 0.
Screening Cc1csc(NC(=O)c2ccc3nc[nH]c3c2)n1 returned GLD-1 TGE inh -3, IMP-1 inh -1, BCLXL inh 9, VIM-2 inhibitor -2 and MEX-5 binding 2.
Screening CN(C)c1ccc2nc3c(=O)[nH]c(=O)nc-3n(CC(O)C(O)C(O)CO)c2c1 (stereo not drawn) returned GLD-1 TGE inh 163*, IMP-1 inh -3, BCLXL inh 190*, VIM-2 inhibitor 0 and MEX-5 binding inconclusive.
For CC(=O)Nc1c(O)nc(SCC(=O)Nc2c(C)cccc2C)[nH]c1=O the results were EBV gp42 inh -23, GLD-1 TGE inh 1, IMP-1 inh 7.3*, BCLXL inh 5, VIM-2 inhibitor 3 and MEX-5 binding 0.
For O=C(/C=C/c1ccco1)NC(=S)Nc1ccc(C(=O)O)cc1 the results were GLD-1 TGE inh 13, IMP-1 inh 1, BCLXL inh 34*, VIM-2 inhibitor 0 and MEX-5 binding -32*.
Screening Cc1ccc2nc3c(cc(C(=O)NCCN4CCOCC4)c(=N)n3CCCN3CCOCC3)c(=O)n2c1 returned GLD-1 TGE inh 1, IMP-1 inh -4, BCLXL inh 10, VIM-2 inhibitor 8.9* and MEX-5 binding 0.
For CC1(C)Cc2c(sc(NC(=O)COc3cccc4ccccc34)c2C#N)C(C)(C)N1 the results were EBV gp42 inh -16, GLD-1 TGE inh -4, IMP-1 inh 19*, BCLXL inh -81, VIM-2 inhibitor 3 and MEX-5 binding -4.
`CC(C)Cc1nnc(NC(=O)C2CSC3(C)CCC(=O)N23)s1` (stereo not drawn) gave GLD-1 TGE inh 6, BCLXL inh 2 and MEX-5 binding 2.
For NC(=S)N/N=C/c1ccccc1O the results were EBV gp42 inh -6, GLD-1 TGE inh -2, IMP-1 inh -3, BCLXL inh 9, VIM-2 inhibitor -3 and MEX-5 binding -3.
`CC(=O)N(C)c1ccc(OCC(O)Cn2c(C)nc3ccccc32)cc1` (stereo not drawn) gave EBV gp42 inh -1, GLD-1 TGE inh 5, IMP-1 inh -5, BCLXL inh -5, VIM-2 inhibitor -7 and MEX-5 binding 0.
CC1=NN(c2cccc(C(=O)O)c2)C(=O)/C1=C\C=C\c1ccco1 was read as EBV gp42 inh 18, GLD-1 TGE inh -2, IMP-1 inh -5, BCLXL inh 26, VIM-2 inhibitor -1 and MEX-5 binding -27*.
`Cc1ccc(N(CC(=O)NC2CCCC2)C(=O)CCC(=O)Nc2nc(C)cs2)cc1` gave GLD-1 TGE inh -6, IMP-1 inh 0, BCLXL inh -6, VIM-2 inhibitor 0 and MEX-5 binding -1.
COC(=O)c1ccc(N/C=C/C(=O)c2ccccc2)cc1 was read as GLD-1 TGE inh -8, IMP-1 inh -2, BCLXL inh 4, VIM-2 inhibitor -2 and MEX-5 binding 2.
For CCOC(=O)c1c(N)sc2c1CCSC2 the results were EBV gp42 inh -1, GLD-1 TGE inh 16, IMP-1 inh 14*, BCLXL inh 13, VIM-2 inhibitor 0 and MEX-5 binding 2.
Screening COc1ccc(C2CC3(O)NC(=O)C(C#N)(C3C)C2(C#N)C#N)cc1 (stereo not drawn) returned EBV gp42 inh -4, GLD-1 TGE inh -3, IMP-1 inh -4, BCLXL inh 3, VIM-2 inhibitor -4 and MEX-5 binding -4.
COC(=O)c1ccc(Nc2cc(C)nc3ccc(C)cc23)cc1 was read as EBV gp42 inh -6, GLD-1 TGE inh 3, IMP-1 inh -2, BCLXL inh 5, VIM-2 inhibitor 5 and MEX-5 binding -5.
